We go through five molecules from ChEMBL document CHEMBL4602650, “Quinolone-N-acylhydrazone hybrids as potent Zika and Chikungunya virus inhibitors” (Bioorg Med Chem Lett, 2020).

Usually EC50 stands for the concentration giving half of the maximal effect. For orientation: CC50 means the concentration that lowers cell viability or growth by half.

Calls of active or inactive are those of the source. No cut-off for these calls is given here.

Data set [1] is described as follows: Selectivity index, ratio of CC50 for African monkey Vero cells to EC50 for Zika virus infected in African green monkey Vero cells. As to conditions: read-out: Ratio CC50/EC50. In kind it is toxicity. A digest of the protocol:
(§1)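 SI = CC50 in Vero cells divided by EC50 against the matching virus in Vero cells. Both values come from three independent experiments.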

The nature of data set [2]: Selectivity index, ratio of CC50 for African monkey Vero cells to EC50 for Chikungunya virus infected in African green monkey Vero cells. In kind it is toxicity. The conditions noted are these: read-out: Ratio CC50/EC50. A digest of the protocol: as §1
Data set [3] concerns Chikungunya virus. The data set can be described thus: Antiviral activity against Chikungunya virus infected in African green monkey Vero cells assessed as reduction in viral replication treated with compound at 1 hr post-viral infection. The class given is functional, organism-based. The method, boiled down: (§2)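 Vero cells infected at MOI 0.1 and given 1 h for viral adsorption, then treated with increasing compound concentrations. EC50 is the concentration reducing viral replication by 50% versus infected controls. Mean ± SD of three independent experiments.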

Data set [4] in a line: Ratio of RibavarinCC50 to compound CC50 for African green monkey Vero cells assessed as reduction in cell viability by MTT assay. The class given is cell-based. As to conditions: chlorocebus sabaeus. On the technique in general: Tetrazolium dyes change colour on reduction, which living cells bring about.
In data set [5] the test system is Zika virus. The data set can be described thus: Antiviral activity against Zika virus infected in African green monkey Vero cells assessed as reduction in viral replication treated with compound at 1 hr post-viral infection. The class given is functional, organism-based. A digest of the protocol:
as §2

Data set [6] can be described thus: Cytotoxicity against African green monkey Vero cells assessed as reduction in cell viability by MTT assay. The class given is cell-based. As to conditions: chlorocebus sabaeus. A digest of the protocol: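 Vero cell viability tested over 100–2000 µM. CC50 is the concentration reducing viability by 50% versus untreated controls. Mean ± SD of 3 independent experiments.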

The subject of data set [7] is Zika virus. The data set can be described thus: Antiviral activity against Zika virus infected in African green monkey Vero cells assessed as reduction in viral replication at 10 uM treated with compound up to 6 hrs post infection by plaque formation assay. In kind it is functional, organism-based.
In data set [8] the test system is Zika virus. The data set can be described thus: Antiviral activity against Zika virus infected in African green monkey Vero cells assessed as reduction in viral replication at 10 uM treated with compound at 12 hrs post infection by plaque formation assay. In kind it is functional, organism-based.
The test system of data set [9] is Zika virus. The data set can be described thus: Antiviral activity against Zika virus infected in African green monkey Vero cells assessed as reduction in viral RNA production. In kind it is functional, organism-based.
Data set [10] concerns Chikungunya virus. The data set can be described thus: Antiviral activity against Chikungunya virus infected in African green monkey Vero cells assessed as reduction in viral replication at 10 uM treated with compound at 16 hrs post infection by plaque formation assay. The class given is functional, organism-based.
Data set [11] has as its system Chikungunya virus. The data set can be described thus: Antiviral activity against Chikungunya virus infected in African green monkey Vero cells assessed as reduction in viral RNA production. In kind it is functional, organism-based.
For data set [12], the system named is Chikungunya virus. The data set can be described thus: Antiviral activity against Chikungunya virus infected in African green monkey Vero cells assessed as reduction in viral replication at 10 uM treated with compound up to 12 hrs post infection by plaque formation assay. In kind it is functional, organism-based.
The subject of data set [13] is Zika virus. The data set can be described thus: Antiviral activity against Zika virus infected in African green monkey Vero cells assessed as reduction in viral replication at 10 uM treated with compound at 6 hrs post infection by plaque formation assay. In kind it is functional, organism-based.

Turning to `O=C(N/N=C/c1ccccc1O)c1c[nH]c2ccc(Br)cc2c1=O`, the selectivity ratio in data set [1] is 548; in [2], 164; in data set [4], at least 2. The EC50 in data set [3] was determined as 2.7 µM; in data set [5] it was 0.81 µM. Further, the CC50 in data set [6] was found to be 443 µM.

For the molecule `O=C(N/N=C/c1ccccc1O)c1c[nH]c2ccc(Cl)cc2c1=O`, the selectivity ratio is 1410 in data set [1], 402 in data set [2] and at least 2 in [4]. Also, the result in data set [7] and in data set [8] was Active. Further, the EC50 in data set [3] came to 2.77 µM; in data set [5] it was 0.79 µM. The Activity result in [9] is “Dose-dependent effect”. For the same molecule, the CC50 in [6] stood at 1110 µM.

Take `O=C(N/N=C/c1ccccc1O)c1c[nH]c2ccccc2c1=O`: the selectivity ratio is 661 in [1], 176 in data set [2] and at least 2 in data set [4]. For the same molecule, the EC50 is 2.85 µM in data set [3] and 0.76 µM in [5]. The CC50 in [6] turned out to be 502 µM.

As for `O=C(N/N=C/c1ccccc1O)c1c[nH]c2ccc(F)cc2c1=O`, the values for the selectivity ratio in data set [1], in [2] and in data set [4] were 893, 632 and at least 2, respectively. Besides, the outcome in [10] was inactive. For the same molecule, the EC50 was 1.06 µM in data set [3] and 0.75 µM in data set [5]. The Activity result in data set [11] is “Dose-dependent effect”. In addition, the outcome in [12] was Active. Further, the CC50 in data set [6] is 669 µM.

Take `NC(=O)c1ncn([C@@H]2O[C@H](CO)[C@@H](O)[C@H]2O)n1` [RIBAVIRIN]: the selectivity ratio in data set [1] was 75.2; in data set [2], 122. The results for the 50% effective concentration (EC50) in data set [3] and in [5] were 2.42 µM and 3.95 µM, respectively. Further, the outcome in [13] and in data set [12] was inactive. In addition, the CC50 in data set [6] was 297 µM.
